Residues, ends and D or L forms follow the SMILES beside them.
Experiments:
[1] = target: Ca^2+-bound CaM (full-length calmodulin) (Homo sapiens, UniProt P0DP23); assay: ITC, peptide binding to full-length Ca2+-bound CaM; conditions: for K2: association constant, site 2; for K2 / ΔH1 / ΔH2: ITC two-site model, 27 °C, pH 7.0, 1 mM CaCl2; for ΔH1: higher-affinity exothermic site; for ΔH2: lower-affinity endothermic site
Summary of the method: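 Calorimetry at 27 °C used CNGB1 CaM-binding-domain peptides (DMSO-d6 stocks, quantified by UV–vis) and recombinant Ca2+-bound CaM, both exchanged into 20 mM Tris pH 7.0, 100 mM KCl, 1 mM CaCl2. Peptide at 50 μM in the cell was titrated with 0.5 mM CaM over 34 injections, and the isotherm was fitted to a two-site model. The apoCaM comparison used 20 mM Tris pH 8.0, 100 mM KCl, 2 mM EGTA with a one-site fit.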

[2] = target: Ca^2+-bound CaM N-lobe (residues 1–80) (Homo sapiens, UniProt P0DP23); assay: ITC, peptide binding to isolated CaM N-lobe; conditions: for ΔH1: ITC, isolated CaM N-lobe, 27 °C, pH 7.0, 1 mM CaCl2
Summary of the method: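 The isolated recombinant Ca2+-bound CaM N-lobe and CNGB1 peptides (DMSO-d6 stocks, UV–vis quantified) were buffer-exchanged into 20 mM Tris pH 7.0, 100 mM KCl, 1 mM CaCl2. At 27 °C, 50 μM peptide in the cell was titrated with 0.5 mM N-lobe over 34 injections. The CaM1 isotherm was fitted to a one-site model and the CaM2 isotherm to a two-site model.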

[3] = target: Ca^2+-free CaM (apoCaM) (Homo sapiens, UniProt P0DP23); assay: ITC, peptide binding to Ca2+-free CaM; conditions: ITC one-site model; 27 °C; 20 mM Tris pH 8.0, 100 mM KCl, 2 mM EGTA
Summary of the method: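 Recombinant calmodulin (Ca²⁺-free) titrated into a synthetic CNGB1 CaM-binding-domain peptide (residues 1120–1147; dissolved in DMSO-d₆, quantified by UV–vis). Both were exchanged into 20 mM Tris pH 8.0, 100 mM KCl, 2 mM EGTA. Peptide was 50 μM in the cell and CaM was 0.5 mM in the syringe, over 34 injections at 27 °C. The isotherm was fit to a one-site model for ΔH.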

[4] = target: Ca^2+-bound CaM C-lobe (residues 80–149) (Homo sapiens, UniProt P0DP23); assay: ITC, peptide binding to isolated CaM C-lobe; conditions: for ΔH1: ITC one-site model, isolated CaM C-lobe, 27 °C, pH 7.0, 1 mM CaCl2; for fold decrease in binding affinity to CaM C-lobe caused by mutation: versus CaM2^WT, ITC
Summary of the method: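 Wild-type and point-mutant CNGB1 peptides (DMSO-d6 stocks, UV–vis quantified) and the recombinant Ca2+-bound CaM C-lobe fragment were exchanged into 20 mM Tris pH 7.0, 100 mM KCl, 1 mM CaCl2. At 27 °C, 50 μM peptide in the cell was titrated with 0.5 mM C-lobe over 34 injections. Isotherms were fitted to a one-site model.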

SMILES | K2 [1] | ΔH1 [1] [kcal/mol] | ΔH2 [1] | ΔH1 [2] | ΔH1 [4] | fold decrease in binding affinity to CaM C-lobe caused by mutation [4] | further results
CC(C)C[C@H](NC(=O)[C@H](C)NC(=O)[C@H](C)NC(=O)[C@H](CC(C)C)NC(=O)[C@H](CCC(=O)O)NC(=O)[C@H](CCCCN)NC(=O)[C@H](CC(C)C)NC(=O)[C@H](CCCNC(=N)N)NC(=O)[C@H](C)NC(=O)[C@H](CCCNC(=N)N)NC(=O)[C@H](CC(C)C)NC(=O)[C@H](Cc1c[nH]cn1)NC(=O)[C@H](C)NC(=O)[C@H](CC(C)C)NC(=O)[C@H](CCCCN)NC(=O)CNC(=O)CNC(=O)[C@H](CCCCN)NC(=O)[C@H](C)NC(=O)CNC(=O)[C@H](CCCCN)NC(=O)CNC(=O)CN)C(=O)N[C@@H](CCC(=O)O)C(=O)N[C@@H](C)C(=O)N[C@@H](C)C(=O)N[C@@H](C)C(=O)N[C@@H](CCCCN)C(=O)O [CaM2] (H-GGKGAKGGKLAHLRARLKELAALEAAAK-OH; N-terminus and C-terminus assumed) | 2.9 ± 0.5 × 10^6 M^−1 | -4.5 ± 1.6 | +16 ± 2 kcal/mol | – | -2.0 ± 0.1 kcal/mol | – | ΔH [3]: +2.1 ± 0.4 kcal/mol; binding stoichiometry at saturation (peptide:CaM) ([1]; biphasic ITC isotherm): two CaM2 molecules are bound to one molecule of CaM
CC(C)C[C@H](NC(=O)[C@H](C)NC(=O)[C@H](C)NC(=O)[C@H](CC(C)C)NC(=O)[C@H](CCC(=O)O)NC(=O)[C@H](CCCCN)NC(=O)[C@H](CC(C)C)NC(=O)[C@H](CCCNC(=N)N)NC(=O)[C@H](C)NC(=O)[C@H](CCCNC(=N)N)NC(=O)[C@H](CCC(=O)O)NC(=O)[C@H](Cc1c[nH]cn1)NC(=O)[C@H](C)NC(=O)[C@H](CC(C)C)NC(=O)[C@H](CCCCN)NC(=O)CNC(=O)CNC(=O)[C@H](CCCCN)NC(=O)[C@H](C)NC(=O)CNC(=O)[C@H](CCCCN)NC(=O)CNC(=O)CN)C(=O)N[C@@H](CCC(=O)O)C(=O)N[C@@H](C)C(=O)N[C@@H](C)C(=O)N[C@@H](C)C(=O)N[C@@H](CCCCN)C(=O)O [CaM2^L1132E] (H-GGKGAKGGKLAHERARLKELAALEAAAK-OH; N-terminus and C-terminus assumed) | – | – | – | – | +3.1 ± 0.5 kcal/mol | more than 500 fold | –

The next lines start with results.

K2 [1] | ΔH1 [1] [kcal/mol] | ΔH2 [1] | ΔH1 [2] | ΔH1 [4] | fold decrease in binding affinity to CaM C-lobe caused by mutation [4] | SMILES | further results
4.2 ± 0.5 × 10^3 M^−1 | -7.5 ± 0.2 | +40 ± 4 kcal/mol | -2.5 ± 0.2 kcal/mol | – | – | CC[C@H](C)[C@H](NC(=O)[C@H](CC(C)C)NC(=O)[C@H](CCCCN)NC(=O)[C@H](CCC(=O)O)NC(=O)[C@H](CCCCN)NC(=O)[C@@H](NC(=O)[C@H](CCCCN)NC(=O)[C@H](CCC(=O)O)NC(=O)[C@@H](NC(=O)[C@H](CCCNC(=N)N)NC(=O)[C@H](CCC(=O)O)NC(=O)[C@H](CCCCN)NC(=O)[C@H](Cc1ccccc1)NC(=O)[C@H](CC(C)C)NC(=O)[C@H](CCCCN)NC(=O)[C@@H](NC(=O)[C@H](CC(C)C)NC(=O)[C@H](CCC(=O)O)NC(=O)[C@H](CCC(N)=O)NC(=O)[C@H](CC(C)C)NC(=O)[C@H](CCCNC(=N)N)NC(=O)[C@H](CC(=O)O)NC(=O)[C@@H](N)CC(N)=O)C(C)C)[C@@H](C)O)C(C)C)C(=O)N[C@@H](CC(=O)O)C(=O)N1CCC[C@H]1C(=O)O [CaM1] (H-NDRLQELVKLFKERTEKVKEKLIDP-OH; N-terminus and C-terminus assumed) | fold higher affinity for Ca^2+-bound CaM compared to apoCaM ([1]; comparison of NMR spectral changes and ITC): at least 100 fold; fold higher affinity for CaM N-lobe compared to CaM C-lobe ([2]; from ITC with isolated lobes): at least fivefold
– | – | – | +0.7 ± 0.5 kcal/mol | – | – | CC[C@H](C)[C@H](NC(=O)[C@H](CC(C)C)NC(=O)[C@H](CCCCN)NC(=O)[C@H](CCC(=O)O)NC(=O)[C@H](CCCCN)NC(=O)[C@@H](NC(=O)[C@H](CCCCN)NC(=O)[C@H](CCC(=O)O)NC(=O)[C@@H](NC(=O)[C@H](CCCNC(=N)N)NC(=O)[C@H](CCC(=O)O)NC(=O)[C@H](CCCCN)NC(=O)[C@H](CCC(=O)O)NC(=O)[C@H](CC(C)C)NC(=O)[C@H](CCCCN)NC(=O)[C@@H](NC(=O)[C@H](CC(C)C)NC(=O)[C@H](CCC(=O)O)NC(=O)[C@H](CCC(N)=O)NC(=O)[C@H](CC(C)C)NC(=O)[C@H](CCCNC(=N)N)NC(=O)[C@H](CC(=O)O)NC(=O)[C@@H](N)CC(N)=O)C(C)C)[C@@H](C)O)C(C)C)C(=O)N[C@@H](CC(=O)O)C(=O)N1CCC[C@H]1C(=O)O [CaM1^F575E] (H-NDRLQELVKLEKERTEKVKEKLIDP-OH; N-terminus and C-terminus assumed) | –
– | – | – | – | +2.6 ± 1.8 kcal/mol | more than 500 fold | CC(C)C[C@H](NC(=O)[C@H](C)NC(=O)[C@H](C)NC(=O)[C@H](CC(C)C)NC(=O)[C@H](CCC(=O)O)NC(=O)[C@H](CCCCN)NC(=O)[C@H](CCC(=O)O)NC(=O)[C@H](CCCNC(=N)N)NC(=O)[C@H](C)NC(=O)[C@H](CCCNC(=N)N)NC(=O)[C@H](CC(C)C)NC(=O)[C@H](Cc1c[nH]cn1)NC(=O)[C@H](C)NC(=O)[C@H](CC(C)C)NC(=O)[C@H](CCCCN)NC(=O)CNC(=O)CNC(=O)[C@H](CCCCN)NC(=O)[C@H](C)NC(=O)CNC(=O)[C@H](CCCCN)NC(=O)CNC(=O)CN)C(=O)N[C@@H](CCC(=O)O)C(=O)N[C@@H](C)C(=O)N[C@@H](C)C(=O)N[C@@H](C)C(=O)N[C@@H](CCCCN)C(=O)O [CaM2^L1136E] (H-GGKGAKGGKLAHLRAREKELAALEAAAK-OH; N-terminus and C-terminus assumed) | –

— paper PMC9810080 (Biochemistry, 2022)
